For six molecules, MIC, IC50 and Activity results are on record in ChEMBL document CHEMBL3632619, “Angucyclines and Angucyclinones from Streptomyces sp. CB01913 Featuring C-Ring Cleavage and Expansion” (J Nat Prod, 2015).

Converted amounts (≈) assume the structure as drawn. The source made the active and inactive calls.

One test deals with Bacillus subtilis. Put plainly: Antibacterial activity against Bacillus subtilis ATCC 23857 after 18 hrs by broth microdilution method. The settings on record: ATCC 23857, 18 h.
The next test has as its system Staphylococcus aureus. Nature of the test: Antibacterial activity against Staphylococcus aureus ATCC 25923 after 18 hrs by broth microdilution method. As to conditions: ATCC 25923, 18 h.
In test [1] the test system is Mycolicibacterium smegmatis. Put plainly: Antibacterial activity against Mycobacterium smegmatis ATCC 607 after 18 hrs by broth microdilution method. The settings on record: ATCC 607, 18 h. A general note: In broth dilution the organism is exposed to a series of concentrations in liquid medium.
The next test has as its system SF-539. Nature of the test: Cytotoxicity against human SF539 cells after 72 hrs by MTS assay. Format: functional, cell-based. The settings on record: SF-539, 72 h.
Test [2] has as its system Escherichia coli. Put plainly: Antibacterial activity against Escherichia coli ATCC 25922 after 12 hrs by agar diffusion method. Type of test: functional, organism-based. The method, boiled down:
(§1)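 Filter-paper disc on tryptic soy agar receiving 25 µL of compound at 2 mM in H2O; plates incubated 37 °C for 12 h, then inhibition zone scored; tetracycline as positive control.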
A general note: Agar diffusion results depend on both activity and mobility in agar.

Another test has as its system M14. Nature of the test: Cytotoxicity against human M14 cells after 72 hrs by MTS assay. Type of test: functional, cell-based. The settings on record: M14, 72 h. On the technique in general: Formazan colour is commonly taken as a measure of viable cells.
The next test deals with NCI-H226. Nature of the test: Cytotoxicity against human NCI-H226 cells after 72 hrs by MTS assay. Format: functional, cell-based. The settings on record: NCI-H226, 72 h.
The next test concerns SF-295. Put plainly: Cytotoxicity against human SF295 cells after 72 hrs by MTS assay. Type of test: functional, cell-based. As to conditions: SF-295, 72 h.
A further test has as its system MDA-MB-468. Put plainly: Cytotoxicity against human MDA-MB-468 cells after 72 hrs by MTS assay. Format: functional, cell-based. The settings on record: MDA-MB-468, 72 h.
Test [3] concerns Escherichia coli. Nature of the test: Antibacterial activity against Escherichia coli JM 109 after 12 hrs by agar diffusion method. Format: functional, organism-based. The method, boiled down:
as §1

Turning to `CN(C)[C@@H]1C(O)=C(C(N)=O)C(=O)[C@@]2(O)C(O)=C3C(=O)c4c(O)cccc4[C@@](C)(O)[C@H]3C[C@@H]12` [TETRACYCLINE], the MIC (usually the smallest concentration in the dilution series that meets the test's criterion for growth inhibition) in the test on Bacillus subtilis turned out to be 13 µg/mL (≈ 29.3 µM); in the test on Staphylococcus aureus, 6.7 µg/mL (≈ 15.1 µM); in test [1], 11 µg/mL (≈ 24.8 µM).
With `COc1cccc2c1C(=O)c1ccc3c(c1C2O)C(=O)C[C@](C)(O)C3` (stereo partly drawn), the IC50 (as a rule, the midpoint of a concentration-inhibition curve) in the test on SF-539 was found to be 12 µM; in the test on M14, 31 µM; in the test on NCI-H226 it was 7.2 µM; with SF-295 it was 3.1 µM; with MDA-MB-468, 52 µM. Further, the MIC (against Bacillus subtilis; against Staphylococcus aureus; in [1]) was over 100 µg/mL in each case. Besides, the result with Escherichia coli [2] and with Escherichia coli [3] was inactive.
In the case of `C[C@]1(O)CC(=O)c2c(ccc3c2C(=O)c2cccc(O)c2C3=O)C1` [TETRANGOMYCIN], the IC50 is 3.2 µM in the test with SF-539; 2.4 µM in the test on M14; 7.2 µM with NCI-H226; 12 µM with SF-295; 16 µM in the test on MDA-MB-468. The MIC worked out at 8.1 µg/mL (≈ 25.1 µM) against Bacillus subtilis, 11 µg/mL (≈ 34.1 µM) against Staphylococcus aureus and 9.7 µg/mL (≈ 30.1 µM) in test [1]. For the same molecule, the result with Escherichia coli [2] and in the test on Escherichia coli [3] was inactive.
In the case of `COc1cccc2c1C(=O)c1ccc3c(c1C2=O)C(=O)C[C@](C)(O)C3`, the IC50 was 10 µM in the test with SF-539; 9.7 µM in the test with M14; 4.6 µM in the test with NCI-H226; 17 µM in the test on SF-295; 27 µM in the test with MDA-MB-468. Also, the MIC is 25 µg/mL (≈ 74.3 µM) against Bacillus subtilis, over 100 µg/mL with Staphylococcus aureus and over 100 µg/mL in [1]. Further, the outcome with Escherichia coli [2] and with Escherichia coli [3] was inactive.
Regarding `CO[C@@]12[C@H](COC(N)=O)C3=C(C(=O)C(C)=C(N)C3=O)N1C[C@@H]1N[C@@H]12` [MITOMYCIN], the IC50 in the test on SF-539 came to 0.038 µM; in the test with M14, 0.47 µM; in the test with NCI-H226, 0.58 µM; in the test with SF-295 it was 0.54 µM; in the test with MDA-MB-468, 0.5 µM.
As to `COc1cccc(C(=O)c2c(O)ccc3c2C(=O)C[C@](C)(O)C3)c1CO`, the IC50 in the test on SF-539, with M14, in the test on NCI-H226, with SF-295 and in the test with MDA-MB-468 was over 100 µM in each case. For the same molecule, the figures for the MIC (against Bacillus subtilis; in the test on Staphylococcus aureus; in test [1]) were 85 µg/mL (≈ 239 µM), over 100 µg/mL and 93 µg/mL (≈ 261 µM), respectively. Also, the outcome in the test on Escherichia coli [2] and with Escherichia coli [3] was inactive.
